Test results: PMC3539145 (Scientific Reports, 2013)

Experiments:
[1] = biological target: human thymidylate synthase (h-TS) (Homo sapiens, UniProt P04818); test: Human thymidylate synthase activity; format: biochemical
AC [2] = biological target: T1, AC (Mus musculus, UniProt Q9WV54); test: AC activity measured ex vivo in mouse tissues after i.p. injection; set-up: species or system mice; conditions: for AC activity in mouse lungs and brain cortex: 10 or 30 mg-kg^−1 i.p., ex vivo 2 h after injection
T1 sequence (Q9WV54 19-394): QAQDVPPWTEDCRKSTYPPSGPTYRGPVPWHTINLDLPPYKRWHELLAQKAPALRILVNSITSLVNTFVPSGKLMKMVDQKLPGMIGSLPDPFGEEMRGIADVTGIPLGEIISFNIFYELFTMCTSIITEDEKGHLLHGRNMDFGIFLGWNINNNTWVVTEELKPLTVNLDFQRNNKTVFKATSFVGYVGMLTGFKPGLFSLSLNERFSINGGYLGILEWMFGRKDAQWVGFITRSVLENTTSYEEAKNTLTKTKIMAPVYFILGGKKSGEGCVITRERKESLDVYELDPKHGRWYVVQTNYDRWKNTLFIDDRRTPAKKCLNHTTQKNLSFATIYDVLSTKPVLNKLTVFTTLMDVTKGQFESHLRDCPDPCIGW
How it was run: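 Male Swiss Webster mice (20–35 g) received test compound at 10 or 30 mg-kg−1 i.p. (1 ml-kg−1) in 15% polyethylene glycol/15% Tween-80/70% saline. Mice were killed by cervical dislocation 2 h after dosing. Lungs and brain cortex were frozen in liquid nitrogen and stored at −80°C. AC activity was measured ex vivo. Data are mean ± s.e.m., n = 6.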

SW403 cells [3] = test: Ceramide levels in SW403 cells; format: cell-based, human; conditions: 3 μM, 3 h
How it was run: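 SW403 human colon adenocarcinoma cells are grown in DMEM with 10% FBS at 37°C and 5% CO2. They are treated with test compound at 3 µM, or with vehicle (0.1% DMSO in DMEM), for 3 h. Ceramide species, including d18:1/14:0, 16:0 and 18:0, are identified and quantified by LC/MS. Values are compared with vehicle by one-way ANOVA with Tukey's test.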

SW403 cells [4] = test: SW403 cell viability; format: cell-based, human; conditions: for interaction with taxol on SW403 cell viability / interaction with 5-FU on SW403 cell viability: isobolographic analyses; for interaction with 5-FU on SW403 cell viability: 5-FU 0.3 µM; for change in SW403 cell viability: single treatment, 3 μM, 3 h
How it was run: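 SW403 cells (2×10^5) are seeded the day before and treated in serum-free DMEM with test compound (0.1–100 µM) plus a partner drug (for 5-FU, 0.3 µM). Additions are repeated every 24 h over 72 h. Viability is read by Trypan blue exclusion on a hemocytometer. Interaction is assessed isobolographically, comparing experimental EC50 with the theoretical EC50 from the isobole equation.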

AC [5] = biological target: T2, AC (Homo sapiens, UniProt Q13510); test: AC activity in lysates of treated intact SW403 cells; format: cell-based
T2 sequence (Q13510 22-395): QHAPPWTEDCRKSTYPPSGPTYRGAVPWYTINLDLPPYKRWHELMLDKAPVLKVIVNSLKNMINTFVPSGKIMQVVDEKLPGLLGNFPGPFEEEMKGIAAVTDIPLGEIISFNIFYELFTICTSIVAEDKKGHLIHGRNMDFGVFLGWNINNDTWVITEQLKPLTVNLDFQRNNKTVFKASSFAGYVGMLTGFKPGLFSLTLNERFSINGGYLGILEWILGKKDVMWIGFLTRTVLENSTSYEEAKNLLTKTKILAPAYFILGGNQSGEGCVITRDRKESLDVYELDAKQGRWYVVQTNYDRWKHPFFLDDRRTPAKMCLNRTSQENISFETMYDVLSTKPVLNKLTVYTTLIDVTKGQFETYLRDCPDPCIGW
How it was run: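 Intact cells were exposed to test compound at 0.3–10 µM, with AC activity read 3 h later in cell lysates. A time course used 3 µM over various intervals. Vehicle was 0.1% DMSO in DMEM. SW403 cells were grown in DMEM with 10% FBS at 37°C, 5% CO2. Data are mean ± s.e.m., n = 3–6, each assay in duplicate.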

[6] = test system: mouse tissues (lungs and cerebral cortex); test: Ceramide levels in mouse tissues after i.p. injection; format: in vivo; conditions: mice, 10 or 30 mg-kg^−1 i.p., lungs and brain cortex, 2 h
How it was run: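 Male Swiss Webster mice (20–35 g) receive test compound i.p. (10 or 30 mg-kg−1; 1 ml-kg−1) in 15% PEG, 15% Tween-80 and 70% saline, or vehicle alone. They are killed by cervical dislocation 2 h later. Lungs and cerebral cortex are snap-frozen in liquid nitrogen, stored at −80°C, and ceramide is measured by LC/MS. Mean ± s.e.m., n = 6.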

HEK 293 cells = test: Cell viability of native HEK 293 cells; format: cell-based, human
How it was run: (§1)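 Native HEK 293 cells and HEK 293 cells transfected with V5/His-tagged rat AC (pEF6 vector) and selected with G418 (0.3 mg/mL) are exposed to graded test-compound concentrations added in DMSO (final 0.1%). Cells are harvested, spun at 800xg for 10 min and resuspended in PBS. They are mixed 1:1 with 0.4% Trypan blue for 1 min, and viable cells are counted on a hemocytometer. Mean ± s.e.m., n = 4.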

AC [7] = biological target: T2, AC; test: AC activity in lysates of treated intact LNCaP cells; format: cell-based; conditions: 0.3–10 µM for 3 h; 3 µM for various time intervals
[8] = test system: AC-overexpressing HEK 293 cells; test: Cell viability of AC-overexpressing HEK 293 cells; format: cell-based, human
How it was run: as §1

AC [9] = conditions: read-out: AC IC50; in vitro, in keratinocytes; cited from earlier work
[10] = Homo sapiens, HEK293, 24 h, read-out: EC50 (cell death / cell viability)

Chain of human thymidylate synthase (h-TS) (P04818 whole entry): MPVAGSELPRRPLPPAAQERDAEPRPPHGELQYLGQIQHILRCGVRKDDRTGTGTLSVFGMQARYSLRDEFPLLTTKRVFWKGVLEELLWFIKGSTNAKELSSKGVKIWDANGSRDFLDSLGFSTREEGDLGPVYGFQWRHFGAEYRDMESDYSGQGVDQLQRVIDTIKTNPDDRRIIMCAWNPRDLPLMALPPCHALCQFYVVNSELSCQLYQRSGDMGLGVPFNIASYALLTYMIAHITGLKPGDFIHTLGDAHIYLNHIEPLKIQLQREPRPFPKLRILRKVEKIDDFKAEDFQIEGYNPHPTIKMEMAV

CCCCCCNC(=O)n1ccc(=O)[nH]c1=O [ARN080, N-hexyl-2,4-dioxo-pyrimidine-1-carboxamide]
IC50 [1]: 196 ± 27 µM | AC activity in mouse lungs and brain cortex (AC [2]; mice): substantially reduced | ED50 (AC [2]; mouse, ip, 2 h, read-out: median inhibitory dose, ID50 (AC activity in vivo)): ~10 mg/kg | ceramide levels in SW403 cells (SW403 cells [3]): increased ceramide levels | interaction with taxol on SW403 cell viability (SW403 cells [4]): Super-additive effects | interaction with 5-FU on SW403 cell viability (SW403 cells [4]): acted synergistically | change in SW403 cell viability (SW403 cells [4]): did not result in any statistically detectable change

O=c1[nH]cc(F)c(=O)[nH]1 [Compound 5-FU, 5-fluorouracil, reference compound]
AC activity in mouse tissue (AC [2]; mice, 30 mg-kg^−1 i.p., 2 h, lungs (Figure 3A)): no statistically detectable effect | AC activity in SW403 cells (AC [5]; 3 μM, 3 h): did not cause any detectable changes | ceramide levels in SW403 cells (SW403 cells [3]): did not cause any detectable changes

CCCCCCNC(=O)n1cc(Cl)c(=O)[nH]c1=O [ARN082, 5-chloro-N-hexyl-2,4-dioxo-pyrimidine-1-carboxamide]
IC50 [1]: 496 ± 82 µM

CCCCCCNC(=O)n1cc(F)c(=O)[nH]c1=O [Carmofur, 1-hexylcarbamoyl-5-fluorouracil]
tissue ceramide content [6]: increases in tissue ceramide content | IC50 [1]: 1210 ± 190 µM | AC activity in mouse lungs and brain cortex (AC [2]; mice): dose-dependent inhibition | EC50 (HEK 293 cells; [10]): 1.4 µM | AC activity in SW403 cells (AC [5]; 0.3–10 µM for 3 h, 3 µM for various time intervals): concentration- and time-dependent reduction | AC activity in LNCaP cells (AC [7]): inhibits AC | EC50 in AC-overexpressing cells relative to native cells ([8]; HEK 293-AC vs native HEK 293, 24 h): 50 fold | EC50 [8, 10]: 66 µM

CCCCCCNC(=O)n1cc(C)c(=O)[nH]c1=O [ARN081, N-hexyl-5-methyl-2,4-dioxo-pyrimidine-1-carboxamide]
IC50 [1]: 762 ± 123 µM

CCCCCCCCCCCCCC(=O)N[C@H](CO)[C@H](O)c1ccc([N+](=O)[O-])cc1 [Compound B13, (1R, 2R)-2-(N-tetradecanoylamino)-1-(4-nitrophenyl)-1,3-propanediol]
IC50 (AC [9]): ~10 µM

CCCC[C@@H](C)[C@@H](OC(=O)C[C@@H](CC(=O)O)C(=O)O)[C@H](C[C@@H](C)C[C@H](O)CCCC[C@@H](O)C[C@H](O)[C@H](C)N)OC(=O)C[C@@H](CC(=O)O)C(=O)O [FB1, fumonisin B1]
effect of FB1 on carmofur induced cell death (HEK 293 cells; HEK 293 cells, combination of carmofur plus FB1, Trypan blue): does not decrease carmofur induced cell death

CCCCCCNC(=O)n1cc(C(F)(F)F)c(=O)[nH]c1=O [ARN398, 5-trifluoromethyl-N-hexyl-2,4-dioxo-pyrimidine-1-carboxamide]
IC50 [1]: 1340 ± 268 µM | ceramide levels in SW403 cells (SW403 cells [3]): increased ceramide levels | interaction with taxol on SW403 cell viability (SW403 cells [4]): Super-additive effects | interaction with 5-FU on SW403 cell viability (SW403 cells [4]): acted synergistically | change in SW403 cell viability (SW403 cells [4]): did not result in any statistically detectable change
